Results pooled from the literature.
Protocols differ between the studies behind these lines.
Effect on: cell growth or viability

Cc1ccc2c(-c3cc4c(CN5CCN(Cc6ccccn6)CC5)cnc(C)c4o3)cc(=O)oc2c1
IC50 (NCI-H1975; MTT; 72 h): 32.1 µM

C=C(F)C(=O)N1CCN(c2nc(OC[C@@H]3CCCN3C)nc3c2CCN(c2cccc4cccc(Cl)c24)C3)C[C@@H]1CC#N
IC50 (SW1463; ATP luminescence; 3D culture): 0.00422 µM

CC1(CN)CCN(c2cnc3c(Sc4ccncc4Cl)n[nH]c3n2)CC1
IC50 (NCI-H1975; 96 h): 6.68 µM

O=C(c1ccc(Oc2ccc(OCc3ccccc3)cc2)c([N+](=O)[O-])c1)C(Cl)Cl
inhibition (NCI-H1975; MTT; 2.5 µM): 95.2%

O=C(NO)c1ccc(CNc2nc3cccc(-c4ccc5c(c4)OCO5)n3n2)cc1
GI50 (NCI-H322M; SRB): 0.6 µM

Cc1ncc(CN2CCc3ccccc3C2)c2cc(C(=O)c3ccc4c(c3)OCCO4)oc12
IC50 (NCI-H1975; MTT; 72 h): 29.5 µM

C=CC(=O)N1CCN(c2nc(=O)n(-c3c(C)ccnc3C(C)C)c3nc(-c4c(O)cccc4F)c(F)cc23)[C@@H](C)C1
IC50 (SW1463; ATP luminescence): 0.132 µM

Cc1sc2c(c1C)C(c1ccc(Cl)cc1)=N[C@@H](CC(=O)NCCCCCCCCNC(=O)COc1cccc3c1C(=O)N(C1CCC(=O)NC1=O)C3=O)c1nnc(C)n1-2 (stereo partly shown)
IC50 (SET-2; ATP luminescence): 0.035 µM

CC(C)Oc1ccc(S(=O)(=O)c2ccc(Oc3cc(OCC(N)=O)c(C(=O)C(Cl)Cl)cc3[N+](=O)[O-])cc2)cc1
IC50 (NCI-H1975; MTT; 72 h): 0.3 µM

C=CC(=O)NC1CCN(c2ncc3ncnc(Nc4ccc(Oc5ccc6c(c5)ncn6C)c(C)c4)c3n2)CC1
EC50 (NCI-H322): 0.471 µM

O=C1c2ccccc2C(=O)c2c(Oc3ccc(C(=O)C(Cl)Cl)cc3[N+](=O)[O-])cccc21
inhibition (NCI-H1975; MTT; 2.5 µM): 97.1%

C=CC(=O)Nc1cc(Nc2nccc(-c3cn(C)c4ccccc34)n2)c(OC)cc1N(C)CCN(C)C
inhibition (NCI-H1975; MTT; 0.5 µM, 72 h): 69.6%

COc1cccc2c1C(=O)c1c(O)c3c(c(O)c1C2=O)C[C@@](O)(C(=O)CO)C[C@@H]3O[C@H]1C[C@H](N)[C@H](O)[C@H](C)O1
IC50 (HEK293; MTT; 72 h): 0.06 µM

C=CC(=O)Nc1cc(Nc2nccc(-c3cn(C)c4ccccc34)n2)c(OC)cc1N(C)CCN(C)C
IC50 (NCI-H1975; MTT; 72 h): 29.5 µM

O=C1CC[C@@H](COc2ccc(C(=O)C(Cl)Cl)cc2[N+](=O)[O-])N1
inhibition (NCI-H1975; MTT; 2.5 µM): 96.7%

CC1(C)CCC(CN2CCN(c3ccc(C(=O)NS(=O)(=O)c4ccc(NCC5CCOCC5)c([N+](=O)[O-])c4)c(Oc4cnc5[nH]ccc5c4)c3)CC2)=C(c2ccc(Cl)cc2)C1
IC50 (Rec1; ATP luminescence; 48 h): 0.489 µM
